Values belong to the compound of their own block, whether it stands above or below them. Bridge positions count the residues as written; N and C are the ends. Ends that are not written are not given here.
Legend:
interscapular BAT = test: FDG PET/CT imaging of BAT metabolic activity; assay type: in vivo, mouse; conditions: versus cold-acclimated mice
BAT = test: NIR fluorescence imaging; assay type: in vivo, mouse; conditions: 100 nmol iv, 1 hr, IRDye800 conjugate
Method in brief: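 Subjects were 6-week-old C57BL/6 males, n=3 per group, with experiments done twice. Mice were pre-housed at 6 °C or RT, with propranolol where indicated. IRDye800-conjugated test peptide or a control WAT-homing peptide was given i.v. and circulated 1 h. Interscapular BAT and i.p. WAT were resected and imaged by NIR fluorescence with 785 nm laser excitation. Data are mean ± s.e.m.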

reduction in FDG uptake by BAT as a result of warm-acclimation (interscapular BAT): 1.7 fold
Compound: OC[C@H]1O[C@@H](O)[C@H]([18F])[C@@H](O)[C@@H]1O [FDG, fluorine-18 deoxyglucose]

Compound: CC(C)NCC(O)COc1cccc2ccccc12 (stereo not drawn) [propranolol]
reduction in FDG uptake by BAT, warm-acclimation combined with propranolol treatment (interscapular BAT; propranolol ip 5 mg/kg): 4.1 fold

Compound: CKGGRAKDC (disulfide 1-9 (inferred))
accumulation in WAT and BAT (resected tissues) (BAT): accumulation in WAT, but not in BAT
